The values below come from ChEMBL document CHEMBL3399968, “Diarylsulfonamides and their bioisosteres as dual inhibitors of alkaline phosphatase and carbonic anhydrase: Structure activity relationship and molecular modelling studies” (Bioorg Med Chem, 2015).

For experiment [1], the target named is T1, Alkaline phosphatase, tissue-nonspecific isozyme (Bos taurus) (UniProt P09487).
T1 sequence (whole entry): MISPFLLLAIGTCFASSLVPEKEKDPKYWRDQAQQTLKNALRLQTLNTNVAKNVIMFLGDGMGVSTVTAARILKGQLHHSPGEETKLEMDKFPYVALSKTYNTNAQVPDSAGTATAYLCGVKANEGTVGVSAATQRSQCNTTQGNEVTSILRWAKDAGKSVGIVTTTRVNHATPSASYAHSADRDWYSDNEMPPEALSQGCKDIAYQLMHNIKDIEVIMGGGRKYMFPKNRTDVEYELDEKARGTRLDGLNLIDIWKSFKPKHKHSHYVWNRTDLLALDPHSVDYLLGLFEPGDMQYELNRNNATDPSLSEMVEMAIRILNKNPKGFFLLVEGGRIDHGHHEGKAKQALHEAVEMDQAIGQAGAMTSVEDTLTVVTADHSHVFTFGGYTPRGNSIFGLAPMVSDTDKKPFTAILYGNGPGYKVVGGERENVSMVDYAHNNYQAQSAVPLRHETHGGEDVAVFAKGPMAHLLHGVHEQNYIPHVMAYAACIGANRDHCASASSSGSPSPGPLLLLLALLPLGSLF
Description: Inhibition of bovine kidney non-specific alkaline phosphatase using CDP-star chemiluminescent substrate assessed as change in luminescence at 0.2 mM by spectrophotometric method. The essentials: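 Buffer: 8 M DEA pH 9.8, 2.5 mM MgCl2, 0.05 mM ZnCl2. Compound 0.2 mM, final DMSO 1% (v/v), with TNAP (1:800 dilution, 0.8 units/mL); pre-incubated 3–5 min at 37 °C, luminescence pre-read; CDP-star added to 110 µM final; 15 min at 37 °C, after-read. Percent inhibition vs uninhibited control; levamisole 2 mM per well as positive control.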

The target of experiment [2] is Intestinal-type alkaline phosphatase (Bos taurus, UniProt P19111). Description: Inhibition of calf intestinal alkaline phosphatase using CDP-star chemiluminescent substrate assessed as change in luminescence by spectrophotometric method.
Intestinal-type alkaline phosphatase, sequence (P19111 whole entry): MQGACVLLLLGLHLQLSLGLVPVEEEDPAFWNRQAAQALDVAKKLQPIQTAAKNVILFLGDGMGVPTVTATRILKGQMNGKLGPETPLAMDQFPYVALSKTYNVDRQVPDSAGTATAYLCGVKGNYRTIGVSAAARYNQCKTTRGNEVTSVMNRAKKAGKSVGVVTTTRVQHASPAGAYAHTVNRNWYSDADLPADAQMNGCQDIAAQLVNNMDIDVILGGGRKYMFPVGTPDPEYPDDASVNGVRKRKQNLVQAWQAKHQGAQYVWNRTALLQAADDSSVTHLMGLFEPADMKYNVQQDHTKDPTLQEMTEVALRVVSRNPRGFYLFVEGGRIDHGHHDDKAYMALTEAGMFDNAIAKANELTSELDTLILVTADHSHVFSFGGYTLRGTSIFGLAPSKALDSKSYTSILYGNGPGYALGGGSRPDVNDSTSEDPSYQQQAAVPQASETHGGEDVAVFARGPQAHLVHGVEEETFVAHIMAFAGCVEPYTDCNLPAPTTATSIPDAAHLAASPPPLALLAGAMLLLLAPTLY
Experiment [3] concerns the target Carbonic anhydrase 2 (Bos taurus, UniProt P00921). As to the kind of experiment: Inhibition of bovine carbonic anhydrase 2 assessed as hydrolysis of p-nitrophenyl acetate after 30 mins by spectrophotometric method.
The target in experiment [4] is T2, Alkaline phosphatase, tissue-nonspecific isozyme (Bos taurus, UniProt P09487).
T2 sequence (P09487 whole entry): T1 sequence (whole entry)
Description: Inhibition of bovine kidney non-specific alkaline phosphatase using CDP-star chemiluminescent substrate assessed as change in luminescence by spectrophotometric method.

Experiment [5] has as its target Carbonic anhydrase 2 (Bos taurus) (UniProt P00921). Description: Inhibition of bovine carbonic anhydrase 2 assessed as hydrolysis of p-nitrophenyl acetate at 0.5 mM after 30 mins by spectrophotometric method. The essentials:
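Bovine CA (50 U/well) in 50 mM Tris-sulfate pH 7.6 with 0.1 mM ZnCl2; compound at 0.5 mM in 1% DMSO; pre-incubated 10 min at 25 °C, pre-read at 348 nm; p-nitrophenyl acetate added to 0.6 mM final; 30 min at 25 °C, read at 348 nm.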

Carbonic anhydrase 2, sequence (P00921 whole entry): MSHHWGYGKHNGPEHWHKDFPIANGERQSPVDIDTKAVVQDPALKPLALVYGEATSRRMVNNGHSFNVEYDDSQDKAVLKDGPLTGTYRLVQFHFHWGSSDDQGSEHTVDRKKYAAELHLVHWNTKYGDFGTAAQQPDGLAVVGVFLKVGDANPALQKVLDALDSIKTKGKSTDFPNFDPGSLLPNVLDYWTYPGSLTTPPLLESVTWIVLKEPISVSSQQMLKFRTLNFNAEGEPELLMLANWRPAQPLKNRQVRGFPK
Carbonic anhydrase 2 (Bos taurus), sequence (P00921 2-260 limits assumed): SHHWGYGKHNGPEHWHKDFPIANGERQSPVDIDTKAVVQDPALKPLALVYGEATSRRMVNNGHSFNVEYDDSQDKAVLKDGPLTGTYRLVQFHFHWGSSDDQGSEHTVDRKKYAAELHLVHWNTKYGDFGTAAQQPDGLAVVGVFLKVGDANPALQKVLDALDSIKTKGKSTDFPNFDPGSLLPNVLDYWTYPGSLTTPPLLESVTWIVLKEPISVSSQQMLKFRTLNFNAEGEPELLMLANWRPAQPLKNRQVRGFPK

For `NS(=O)(=O)c1ccc(CCNS(=O)(=O)c2ccc(F)cc2)cc1`, the inhibition in experiment [1] was 44.1%. The IC50 came out at 11.7 µM in experiment [2] and 35 nM in experiment [3] (read-out: IC50).
`NS(=O)(=O)c1ccc(CCNC(=O)c2ccc(F)cc2)cc1`: the IC50 is 22.5 µM in experiment [4], 6.73 µM in experiment [2] and 656 nM in experiment [3] (read-out: IC50). Besides, in experiment [4], the Ki was determined as 4510 nM.
With `NS(=O)(=O)c1ccc(NC(=O)c2ccc(F)cc2)cc1`, in experiment [4], the IC50 came to 58.6 µM and the Ki came out at 25100 nM. For the same compound, the IC50 in experiment [2] came to 5.91 µM. In addition, the inhibition in experiment [5] was 47.3%.
Take `Cc1ccc(S(=O)(=O)Nc2ccccc2)cc1`: in experiment [4], the 50% inhibitory concentration (IC50) came out at 0.18 µM and the inhibition constant Ki stood at 70 nM. For the same compound, the IC50 in experiment [2] stood at 9.15 µM.
Turning to `NS(=O)(=O)c1cccc(NC(=O)c2ccc(F)cc2)c1`, in experiment [4], the IC50 amounted to 55.6 µM and the Ki was 16200 nM. The IC50 in experiment [2] turned out to be 9.75 µM. The inhibition in experiment [5] worked out at 36.4%.
As to `Cc1ccc(S(=O)(=O)Nc2cccc(S(N)(=O)=O)c2)cc1`, the IC50 in experiment [4] amounted to 2.24 µM; in experiment [2], 8.27 µM; in experiment [3] (read-out: IC50), 152 nM. Besides, the Ki in experiment [4] was 950 nM.
The corresponding values for `NS(=O)(=O)c1ccc(CNC(=O)c2ccccc2)cc1` are 2.87 µM, 4.45 µM, 691 nM and 918 nM.
For the compound `NS(=O)(=O)c1cccc(NS(=O)(=O)c2ccc(F)cc2)c1`, the IC50 in experiment [4] worked out at 0.15 µM; in experiment [2] it was 1.27 µM; in experiment [3] (read-out: IC50) it was 100 nM. The Ki in experiment [4] was determined as 60 nM.
`NS(=O)(=O)c1ccc(CNS(=O)(=O)c2ccc(F)cc2)cc1`: the IC50 in experiment [4] turned out to be 2.94 µM; in experiment [2] it was 1.35 µM; in experiment [3] (read-out: IC50), 215 nM. Also, the Ki in experiment [4] amounted to 1250 nM.
The matching figures for `Cc1ccc(S(=O)(=O)Nc2ccc(S(N)(=O)=O)cc2)cc1`: 222 µM, 14.5 µM, 57 nM and 91900 nM.
`Cc1ccc(S(=O)(=O)NCc2ccc(S(N)(=O)=O)cc2)cc1`: the IC50 is 0.115 µM in experiment [4], 0.14 µM in experiment [2] and 134 nM in experiment [3] (read-out: IC50). Further, the inhibition constant Ki in experiment [4] was 50 nM.
Take `NS(=O)(=O)c1ccc(NS(=O)(=O)c2ccc(F)cc2)cc1`: the half-maximal inhibitory concentration (IC50) in experiment [4] stood at 3.26 µM; in experiment [2], 1.13 µM; in experiment [3] (read-out: IC50) it was 100 nM. Moreover, in experiment [4], the inhibition constant (Ki) amounted to 1390 nM.
Take `CCOc1ccc(NS(=O)(=O)c2ccc(F)cc2)cc1`: in experiment [1], the inhibition was 39.5%. For the same compound, the IC50 in experiment [2] is 0.72 µM; in experiment [3], “Not Active”.
For `c1ccc([C@H]2CN3CCSC3=N2)cc1` [LEVAMISOLE], the Ki in experiment [4] came to 1810 nM.
Consider `CCOc1ccc(NS(=O)(=O)c2ccc(C)cc2)cc1`, for which the IC50 was 0.31 µM in experiment [4], 30.1 µM in experiment [2] and “Not Active” in experiment [3]. Also, the Ki in experiment [4] came to 128 nM.
As for `NS(=O)(=O)c1ccc(CCNC(=O)c2ccccc2)cc1`, the IC50 in experiment [4] was 10.3 µM; in experiment [2], 0.429 µM; in experiment [3] (read-out: IC50), 544 nM. For the same compound, in experiment [4], the Ki was 3960 nM.
In the case of `NS(=O)(=O)c1ccc(NC(=O)c2ccccc2)cc1`, the IC50 in experiment [4] was 70.1 µM; in experiment [2], 3.05 µM. Further, in experiment [4], the Ki turned out to be 16600 nM. Moreover, in experiment [5], the inhibition came to 48.4%.
With `Cc1ccc(S(=O)(=O)NCCc2ccc(S(N)(=O)=O)cc2)cc1`, the IC50 in experiment [4] was determined as 41.2 µM; in experiment [2] it was 2.96 µM; in experiment [3] (read-out: IC50), 241 nM. Besides, the Ki in experiment [4] was 17600 nM.
On to `NS(=O)(=O)c1ccc(CNC(=O)c2ccc(F)cc2)cc1`, for which the IC50 in experiment [4] was 0.613 µM; in experiment [2], 1.18 µM; in experiment [3] (read-out: IC50), 821 nM. In addition, in experiment [4], the Ki was 299 nM.

Usually inhibition stands for the share of the control response that was lost under treatment. One may read the IC50 as the concentration that gives 50% inhibition. The Ki is a dissociation constant, usually derived from enzyme kinetics or from competition with a known ligand.
